Results published in ChEMBL document CHEMBL2375266, “Design and synthesis of 2-substituted benzoxazoles as novel PTP1B inhibitors” (Bioorg Med Chem Lett, 2013).

Key:
[1] = biological target: T1, Tyrosine-protein phosphatase non-receptor type 1 (Homo sapiens, UniProt P18031); assay: Inhibition of PTP1B (unknown origin)-mediated pNPP hydrolysis to 4-nitrophenol after 60 mins by spectrophotometric analysis
T1 sequence (P18031 whole entry): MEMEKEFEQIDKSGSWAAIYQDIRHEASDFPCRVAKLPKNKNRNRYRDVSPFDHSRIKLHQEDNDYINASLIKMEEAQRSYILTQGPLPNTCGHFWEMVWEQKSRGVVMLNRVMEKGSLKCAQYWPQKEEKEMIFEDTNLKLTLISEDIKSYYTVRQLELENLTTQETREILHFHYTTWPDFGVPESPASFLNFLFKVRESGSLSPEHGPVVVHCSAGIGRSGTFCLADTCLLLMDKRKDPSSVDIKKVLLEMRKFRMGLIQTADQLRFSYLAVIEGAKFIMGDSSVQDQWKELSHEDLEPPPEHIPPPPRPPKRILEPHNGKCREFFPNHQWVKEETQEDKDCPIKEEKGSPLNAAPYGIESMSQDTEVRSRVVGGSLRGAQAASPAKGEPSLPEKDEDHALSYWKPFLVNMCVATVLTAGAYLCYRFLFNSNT
Procedure, shortened: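 Colorimetric pNPP assay at room temperature in 25 mM Tris pH 7.5, 75 mM NaCl, 1 mM DTT, 0.1% BSA. Compound dilution series was added, and the reaction was started with 5 nM PTP1B. After 60 min it was stopped with NaOH. 4-Nitrophenol was read at 405 nm, with corrections for substrate and compound absorbance.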

[2] = biological target: T2, Tyrosine-protein phosphatase non-receptor type 2 (Homo sapiens, UniProt P17706); assay: Inhibition of TCPTP (unknown origin)
T2 sequence (P17706 whole entry): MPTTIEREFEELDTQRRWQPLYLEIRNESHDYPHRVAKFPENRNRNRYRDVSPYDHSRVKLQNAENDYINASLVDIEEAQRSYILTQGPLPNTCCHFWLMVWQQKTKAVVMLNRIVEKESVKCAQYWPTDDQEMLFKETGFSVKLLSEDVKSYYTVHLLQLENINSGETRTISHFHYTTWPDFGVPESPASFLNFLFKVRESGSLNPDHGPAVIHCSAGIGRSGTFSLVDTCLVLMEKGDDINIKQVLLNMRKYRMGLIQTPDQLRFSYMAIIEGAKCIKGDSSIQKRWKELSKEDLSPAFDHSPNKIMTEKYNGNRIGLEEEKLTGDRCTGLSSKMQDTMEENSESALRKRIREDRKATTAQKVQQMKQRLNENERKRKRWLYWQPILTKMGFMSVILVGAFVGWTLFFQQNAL

[3] = biological target: T1, Tyrosine-protein phosphatase non-receptor type 1; assay: Inhibition of PTP1B (unknown origin)

Row | Ki [1] [µM] | Ki [2] [µM] | Ki [3] [µM] | Compound
1 | > 500 | – | – | O=C(O)c1ccc(CC(c2nc3ccccc3[nH]2)S(=O)(=O)Nc2ccc(F)cc2)cc1 (stereo not given)
2 | 125 | – | – | CN(c1ccc(F)cc1)S(=O)(=O)C(Cc1ccc(NC(=O)C(=O)O)cc1)c1nc2ccccc2[nH]1 (stereo not given)
3 | 331 | 137 | – | NS(=O)(=O)C(Cc1ccc(NC(=O)C(=O)O)cc1)c1nc2ccccc2o1 (stereo not given)
4 | 82.4 | 13.1 | – | O=C(O)C(=O)Nc1ccc(CC(c2nc3ccccc3o2)S(=O)(=O)NC(=O)c2ccc(Cl)cc2)cc1 (stereo not given)
5 | 41 | – | – | O=C(O)C(=O)Nc1ccc(CC(c2nc3ccccc3o2)S(=O)(=O)NCCc2ccc(Cl)cc2)cc1 (stereo not given)
6 | 35 | – | – | O=C(O)C(=O)Nc1ccc(C[C@H](c2nc3ccccc3o2)S(=O)(=O)Nc2ccc(F)cc2)cc1
7 | 67.5 | – | – | O=C(O)C(=O)Nc1ccc(CC(c2nc3ccccc3[nH]2)S(=O)(=O)Nc2ccc(F)cc2)cc1 (stereo not given)
8 | 14 | 18.9 | – | COc1ccc(CN(Cc2ccc(OC)cc2)S(=O)(=O)C(Cc2ccc(NC(=O)C(=O)O)cc2)c2nc3ccccc3o2)cc1 (stereo not given)
9 | 125 | 256 | – | O=C(O)C(=O)Nc1ccc(CC(c2nc3ccccc3o2)S(=O)(=O)NC(=O)c2ccccc2)cc1 (stereo not given)
10 | 235 | 22 | – | O=C(O)CN(CC(=O)O)S(=O)(=O)C(Cc1ccc(NC(=O)C(=O)O)cc1)c1nc2ccccc2o1 (stereo not given)
11 | 63 | 86.5 | – | CC(=O)NS(=O)(=O)C(Cc1ccc(NC(=O)C(=O)O)cc1)c1nc2ccccc2o1 (stereo not given)
12 | 23.6 | 8 | – | O=C(O)C(=O)Nc1ccc(CC(c2nc3ccccc3o2)S(=O)(=O)Nc2ccc(C(F)(F)F)cc2)cc1 (stereo not given)
13 | 6.7 | 3.7 | – | O=C(O)C(=O)Nc1ccc(C[C@H](c2nc3ccccc3o2)S(=O)(=O)N(Cc2ccc(Cl)cc2)Cc2ccc(Cl)cc2)cc1
14 | 66.5 | – | – | O=C(O)COc1ccc(CC(c2nc3ccccc3o2)S(=O)(=O)Nc2ccc(F)cc2)cc1O (stereo not given)
15 | 10 | – | – | O=C(O)C(=O)Nc1ccc(CC(c2nc3ccccc3o2)S(=O)(=O)N(Cc2ccc(F)cc2)Cc2ccc(F)cc2)cc1 (stereo not given)
16 | 35 | 21 | – | O=C(O)C(=O)Nc1ccc(CC(c2nc3ccccc3o2)S(=O)(=O)N(Cc2cccc(C(F)(F)F)c2)Cc2cccc(C(F)(F)F)c2)cc1 (stereo not given)
17 | 7.7 | 12.5 | – | O=C(O)C(=O)Nc1ccc(CC(c2nc3ccccc3o2)S(=O)(=O)N(Cc2ccc(C(F)(F)F)cc2)Cc2ccc(C(F)(F)F)cc2)cc1 (stereo not given)
18 | 211 | – | – | O=S(=O)(Nc1ccc(F)cc1)C(Cc1ccc(O)c(O)c1)c1nc2ccccc2[nH]1 (stereo not given)
19 | 68.8 | 134 | – | COc1ccc(NS(=O)(=O)C(Cc2ccc(NC(=O)C(=O)O)cc2)c2nc3ccccc3o2)cc1 (stereo not given)
20 | 14.9 | 6.4 | – | CC(C)(C)c1ccc(CN(Cc2ccc(C(C)(C)C)cc2)S(=O)(=O)C(Cc2ccc(NC(=O)C(=O)O)cc2)c2nc3ccccc3o2)cc1 (stereo not given)
21 | 62 | 9.2 | – | Cc1ccc(NS(=O)(=O)C(Cc2ccc(NC(=O)C(=O)O)cc2)c2nc3ccccc3o2)cc1 (stereo not given)
22 | 228 | 135 | – | CC(C)(C)NS(=O)(=O)C(Cc1ccc(NC(=O)C(=O)O)cc1)c1nc2ccccc2o1 (stereo not given)
23 | 162 | – | – | O=C(O)COc1ccc(CC(c2nc3ccccc3[nH]2)S(=O)(=O)Nc2ccc(F)cc2)cc1O (stereo not given)
24 | 16.8 | 17.2 | – | O=C(O)C(=O)Nc1ccc(CC(c2nc3ccccc3o2)S(=O)(=O)N(Cc2ccc(OC(F)(F)F)cc2)Cc2ccc(OC(F)(F)F)cc2)cc1 (stereo not given)
25 | 6.8 | – | – | O=C(O)C(=O)Nc1ccc(CC(c2nc3ccccc3o2)S(=O)(=O)N(Cc2ccccc2C(F)(F)F)Cc2ccccc2C(F)(F)F)cc1 (stereo not given)
26 | 92 | 101 | – | CC(C)Oc1ccc(NS(=O)(=O)C(Cc2ccc(NC(=O)C(=O)O)cc2)c2nc3ccccc3o2)cc1 (stereo not given)
27 | – | – | 0.018 | CCc1cc(CN(C(C)=O)C(=O)NCCCCOc2cccc(O)c2C(=O)OC)ccc1N(C(=O)C(=O)O)c1ccccc1C(=O)O
28 | 82.4 | 33.4 | – | CCCCNS(=O)(=O)C(Cc1ccc(NC(=O)C(=O)O)cc1)c1nc2ccccc2o1 (stereo not given)
